Data on 29 molecules can be found in article PMC6159316 (Journal of Insect Science, 2018).

Experiment [1] concerns the target T1, CSP1 (Chilo suppressalis, UniProt V9PY22).
T1 sequence (V9PY22 18-122): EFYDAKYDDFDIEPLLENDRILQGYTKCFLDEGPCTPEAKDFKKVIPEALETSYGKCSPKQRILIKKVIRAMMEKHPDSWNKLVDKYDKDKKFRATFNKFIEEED
Type of experiment: binding. The conditions noted are these: for IC50: read-out: CSP1 IC50, displacement of 1-NPN, ligand 2–30 µM; for Ki: read-out: CSP1 Ki, competitive binding with 1-NPN; for activity at 30 µM: pH 7.4, read-out: CSP1 Intensity %. An outline of the steps: (§1)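 Mature CSP cDNA in pET-30a(+), expressed in E. coli, purified, His-tag cleaved with enterokinase. […] Competition: 2 µM protein plus 2 µM 1-NPN in 50 mM Tris–HCl, titrated with 1 mM odorant stock to 2–30 µM final. Excitation 337 nm, emission 400–460 nm, three replicates.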

Experiment [2] deals with CSP2. The format is binding, Chilo suppressalis. The conditions noted are these: for IC50: read-out: CSP2 IC50, displacement of 1-NPN, ligand 2–30 µM; for Ki: read-out: CSP2 Ki, competitive binding with 1-NPN.
The target in experiment [3] is T2, CSP3 (Chilo suppressalis, UniProt V9PY40).
T2 sequence (V9PY40 19-126): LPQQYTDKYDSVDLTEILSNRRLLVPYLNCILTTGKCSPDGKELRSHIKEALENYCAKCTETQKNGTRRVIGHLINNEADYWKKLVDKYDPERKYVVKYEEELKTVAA
Type of experiment: binding. To be noted: for IC50: read-out: CSP3 IC50, displacement of 1-NPN, ligand 2–30 µM; for Ki: read-out: CSP3 Ki, competitive binding with 1-NPN; for activity at 30 µM: pH 7.4, read-out: CSP3 Intensity %. An outline of the steps:
as §1

For experiment [4], the system named is adult C. suppressalis. To be noted: ref Wei et al. 2013, Khuhro et al. 2017a; cited from earlier work.

Like-named read-outs stand apart in the source and are kept apart here.

As for Farnesene, the “binding affinity class for CSP1 (plant volatiles)” value in experiment [1] (criteria for plant volatiles) is listed as “did not show high or moderate binding affinity”. In addition, the IC50 in experiment [1] was 27.6 µM; in experiment [2], 24 µM; in experiment [3], > 30 µM. The results for the Ki in experiment [1] and in experiment [2] were 23.3 µM and 20.4 µM, respectively. Also, the “binding affinity class for CSP2 (plant volatiles)” value in experiment [2] (criteria for plant volatiles) is given as “did not show high or moderate binding affinity”. For the same molecule, the “binding affinity class for CSP3 (plant volatiles)” value in experiment [3] (criteria for plant volatiles) is recorded as “did not show high or moderate binding affinity”. Further, in experiment [4], the “electroantennographic (EAG) response” value is “significant EAG response”.
Consider `CCCC/C=C\CCCCCCCCCCCC=O` [Z13-Octadecenal], for which the values for the half-inhibitory concentration (IC50) in experiment [1], in experiment [2] and in experiment [3] were > 30 µM, 20 µM and 25.1 µM, respectively. Besides, the inhibition constant (Ki) in experiment [2] came out at 17.2 µM; in experiment [3] it was 22.5 µM.
As to `CC/C=C\CCO` [Z3-Hexenol], the 50% inhibitory concentration (IC50) was > 30 µM in experiment [1], 20.7 µM in experiment [2] and > 30 µM in experiment [3]. In experiment [2], the Ki came to 17.7 µM.
Turning to `CCCC/C=C\CCCCCCCCCC=O` [Z11-Hexadecenal], the IC50 in experiment [1] was determined as 20.9 µM; in experiment [2] it was 10.3 µM; in experiment [3], 6.96 µM. Moreover, the Ki in experiment [1] is 16.2 µM; in experiment [2] it was 8.89 µM; in experiment [3], 6.23 µM.
Regarding `CCCCCCCC/C=C\CCCCCCCC(=O)O` [Oleic acid], the values for the activity at 30 µM in experiment [1] and in experiment [3] were 58.9 ± 2.59% and 84.7 ± 2.37%, respectively. Moreover, the IC50 in experiment [2] is > 30 µM.
For `CCCCCCCCC=O` [1-Nonaldehyde], in that order: 74.1%, 75 ± 2.3% and > 30 µM.
On to `CCCCCCCCCCCCCCCC(=O)O` [Palmitic acid], for which the activity at 30 µM in experiment [1] was 78.2 ± 0.93%; in experiment [3], > 100%. Besides, the concentration for half-maximal inhibition (IC50) in experiment [2] is > 30 µM.
For `CCCCCC/C=C\CCCCCCCC=O` [Z9-Hexadecenal], the half-inhibitory concentration (IC50) in experiment [1] turned out to be 17.4 µM; in experiment [2], 11.1 µM; in experiment [3], 9.9 µM. In addition, the Ki in experiment [1] stood at 13.5 µM; in experiment [2], 9.55 µM; in experiment [3], 8.86 µM.
As to `CCCCCCCCCCCC(C)=O` [2-Tridecanone], the activity at 30 µM in experiment [1] was determined as 24.8 ± 1.61%; in experiment [3], 72.8 ± 2.06%. Moreover, in experiment [2], the IC50 worked out at 24.3 µM. Also, in experiment [2], the inhibition constant Ki came to 20.9 µM.
For `O=Cc1ccccc1` [Benzaldehyde], in that order: 34.2 ± 2.35%, 44.2 ± 3.53%, 28.5 µM and 24.5 µM.
As for `CCC/C=C/COC(C)=O` [E2-Hexenyl acetate], the IC50 in experiment [1], in experiment [2] and in experiment [3] was > 30 µM in each case.
Turning to `CCCCCCCCCCCCCC(C)=O` [2-Pentadecanone], the activity at 30 µM in experiment [1] came out at 27.9 ± 2.11%. Further, in experiment [2], the IC50 is 23.6 µM and the inhibition constant Ki turned out to be 20.3 µM. The activity at 30 µM in experiment [3] was found to be 67.6 ± 0.91%.
Turning to `CC1=CC[C@H](C(C)C)C=C1` [α-Phellandrene], the activity at 30 µM in experiment [1] came out at 73 ± 2.46%; in experiment [3], 95.3 ± 1.58%. For the same molecule, the half-maximal inhibitory concentration (IC50) in experiment [2] is > 30 µM.
`C=CC(C)=CCC=C(C)C` [Ocimene]: the IC50 in experiment [1], in experiment [2] and in experiment [3] was > 30 µM throughout.
`CCOC(=O)c1ccccc1` [Ethyl benzoates]: the IC50 in experiment [1], in experiment [2] and in experiment [3] was > 30 µM each time.
With `CCCCCC(C)O` (stereo not shown) [2-Heptanol], the activity at 30 µM is 48.9% in experiment [1] and 91.8 ± 1.7% in experiment [3]. In addition, the IC50 in experiment [2] is 10.8 µM. The inhibition constant (Ki) was 9.25 µM in experiment [2] and ≤ 10 µM in experiment [2] (listed as 2-heptanol).
Regarding `CCC/C=C/C=O` [E2-Hexenal], the 50% inhibitory concentration (IC50) in experiment [1], in experiment [2] and in experiment [3] was > 30 µM in each case.
As to `CC/C=C\CCOC(C)=O` [Z3-Hexenyl acetate], the IC50 in experiment [1], in experiment [2] and in experiment [3] was > 30 µM each time.
`C[C@@H]1CC[C@H]2C(C)(C)[C@H]3C[C@@]12CC[C@@]3(C)O` [(+)-Cedrol]: the activity at 30 µM in experiment [1] amounted to 47.2 ± 1.16%; in experiment [3], 45.2 ± 1.9%. In experiment [2], the IC50 was determined as 10.7 µM. In addition, the Ki in experiment [2] is 9.22 µM; in experiment [2] (listed as (+)-cedrol) it was ≤ 10 µM.
As to `OCc1ccccc1` [Benzyl alcohol], the activity at 30 µM in experiment [1] is 67.5 ± 2.24%; in experiment [3], 84.1 ± 2.96%. In addition, the IC50 in experiment [2] was > 30 µM.
Turning to `CCCCCCCCCCCC=O` [Laurinaldehyde], the IC50 in experiment [1] was 11.8 µM; in experiment [2], 19.3 µM; in experiment [3] it was > 30 µM. The inhibition constant Ki was 9.16 µM in experiment [1], ≤ 10 µM in experiment [1] (listed as laurinaldehyde) and 16.6 µM in experiment [2].
`CC/C=C\CCO` [E3-Hexenol]: the IC50 in experiment [1], in experiment [2] and in experiment [3] was > 30 µM throughout.
In the case of `CCCCCCCCCCCC(=O)O` [Lauric acid], the 50% inhibitory concentration (IC50) in experiment [1], in experiment [2] and in experiment [3] was > 30 µM each time.
As for `CCC/C=C\C=O` [Z2-Hexenal], the IC50 in experiment [1] is 15.8 µM; in experiment [3], > 30 µM. Also, the Ki in experiment [1] was determined as 12.2 µM; in experiment [2] it was 28.6 µM.
Take `CC=CC=CCO` [2,4 hexadienol]: in experiment [1], the activity at 30 µM came to 85.8%. In experiment [2], the IC50 is 18.4 µM and the Ki was 15.8 µM. The activity at 30 µM in experiment [3] came to 53.5 ± 1.87%.
For `CCCCC/C=C\C/C=C\CCCCCCCC(=O)O` [Linoleic acid], the activity at 30 µM in experiment [1] was determined as 55.6 ± 3.45%. Moreover, in experiment [2], the IC50 is 20.6 µM and the inhibition constant Ki was determined as 17.7 µM. For the same molecule, in experiment [3], the activity at 30 µM is 89.17 ± 0.88%.
Consider `CCCCCC(C)=O` [2-Heptanone], for which the activity at 30 µM in experiment [1] came to 49.3 ± 1.89%; in experiment [3] it was 82 ± 3.87%. Also, the 50% inhibitory concentration (IC50) in experiment [2] was > 30 µM.
`CCC/C=C/CO` [E2-hexenol]: the half-maximal inhibitory concentration (IC50) in experiment [1], in experiment [2] and in experiment [3] was > 30 µM in each case.
As to `CCCCCCO` [Hexyl alcohol], the activity at 30 µM in experiment [1] came out at 64 ± 4.34%; in experiment [3], 67.7 ± 3.05%. Also, in experiment [2], the half-maximal inhibitory concentration (IC50) is > 30 µM.

By IC50 is commonly meant the concentration at which inhibition is half-maximal. What is called Ki is a measure of affinity in units of concentration, obtained from inhibition or displacement.
